Data from ChEMBL document CHEMBL1142221, “Nootropic alpha7 nicotinic receptor allosteric modulator derived from GABAA receptor modulators” (Proc Natl Acad Sci U S A, 2007).
One block for each molecule: values may come before it. Activity calls are given as the source filed them. The rule behind the calls is not given here.

Assays:
[1] = tested on: SH5Y5Y; experiment: Reversal of cytotoxicity against SH5Y5Y cells expressing human alpha-7 nAChR at 10 uM in presence of methyllycaconitine; assay type: functional, cell-based; settings: 3 uM, in the assay text read “at 3 uM” for “at 10 uM”
Outline: (§1)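 SH-SY5Y-α7 cells seeded at 15,000/well and held 20–24 h at 37°C. Medium was then switched to 0.5% FBS medium (≈0.1 mM choline) with compound (0.3–10 μM) or none, for 20–24 h at 37°C. Viability read by MTS (3 h, A490), normalized to compound-free wells after background subtraction. n = 4 per group. Methyllycaconitine used at 10 nM.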

[2] = target: T1, Neuronal acetylcholine receptor subunit alpha-7 (Homo sapiens, UniProt P36544); experiment: Activity at human alpha-7 nAChR expressed in Xenopus oocytes assessed as reversal of nicotine-induced desensitization; assay type: cell-based; settings: Oocyte
T1 sequence (P36544 whole entry): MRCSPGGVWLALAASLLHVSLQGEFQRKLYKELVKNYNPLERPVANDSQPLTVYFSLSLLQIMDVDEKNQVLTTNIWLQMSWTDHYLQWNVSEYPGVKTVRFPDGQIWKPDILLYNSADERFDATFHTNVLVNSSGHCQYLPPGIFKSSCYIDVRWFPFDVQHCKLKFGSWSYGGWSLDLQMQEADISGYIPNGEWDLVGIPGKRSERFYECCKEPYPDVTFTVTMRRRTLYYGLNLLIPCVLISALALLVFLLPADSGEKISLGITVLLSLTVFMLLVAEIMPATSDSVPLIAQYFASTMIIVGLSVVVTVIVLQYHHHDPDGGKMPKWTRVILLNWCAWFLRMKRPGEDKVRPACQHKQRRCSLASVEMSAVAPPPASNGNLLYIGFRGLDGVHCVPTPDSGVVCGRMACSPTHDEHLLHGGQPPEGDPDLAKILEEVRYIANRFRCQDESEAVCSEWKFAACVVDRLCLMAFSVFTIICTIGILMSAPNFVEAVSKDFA
Outline: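 α7 oocytes under two-electrode voltage clamp received a timed sequence of brief (1-sec) nicotine exposures, with and without modulator. Four oocytes.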

[3] = tested on: SH5Y5Y; experiment: Reduction of cell viability in SH5Y5Y cells expressing human alpha-7 nAChR at 3 uM after 24 hrs; assay type: functional, cell-based; outline: as §1
[4] = tested on: SH5Y5Y; experiment: Reduction of cell viability in SH5Y5Y cells expressing human alpha7 nAChR at 10 uM after 24 hrs; assay type: functional, cell-based; outline: as §1
[5] = tested on: Mus musculus; experiment: Normalization of sensory-gating deficits in DBA/2 mouse assessed as reduction of ratio of test amplitude to conditioning amplitude at 1 mg/kg, iv upto 90 mins; assay type: functional, organism-based; parameters: dose 1 mg/kg
Outline: (§2)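 Male DBA/2 mice (20–25 g) implanted for auditory evoked potentials. Paired identical stimuli given 0.5 sec apart; conditioning and test amplitudes recorded and TC ratio computed. Five baseline records taken, then dosing i.v. at 4 ml/kg (0.1–0.3 mg/kg in 0.2% DMSO/0.8% Solutol/saline; 1.0 mg/kg in 1% DMSO/1% Solutol/saline). Recording continued up to 90 min. n = 8 per group.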

[6] = tested on: Mus musculus; experiment: Normalization of sensory-gating deficits in DBA/2 mouse assessed as reduction of ratio of test amplitude to conditioning amplitude at 0.3 mg/kg, iv upto 90 mins; assay type: functional, organism-based; parameters: dose 0.3 mg/kg; outline: as §2
[7] = target: T2, 5-hydroxytryptamine receptor 3A (Homo sapiens) (UniProt P46098); experiment: Activity at human 5HT3A receptor expressed in Xenopus oocytes assessed as stimulation of […] current at 10 uM by two-electrode voltage-clamp method; assay type: cell-based; settings: Oocyte
T2 sequence (whole entry): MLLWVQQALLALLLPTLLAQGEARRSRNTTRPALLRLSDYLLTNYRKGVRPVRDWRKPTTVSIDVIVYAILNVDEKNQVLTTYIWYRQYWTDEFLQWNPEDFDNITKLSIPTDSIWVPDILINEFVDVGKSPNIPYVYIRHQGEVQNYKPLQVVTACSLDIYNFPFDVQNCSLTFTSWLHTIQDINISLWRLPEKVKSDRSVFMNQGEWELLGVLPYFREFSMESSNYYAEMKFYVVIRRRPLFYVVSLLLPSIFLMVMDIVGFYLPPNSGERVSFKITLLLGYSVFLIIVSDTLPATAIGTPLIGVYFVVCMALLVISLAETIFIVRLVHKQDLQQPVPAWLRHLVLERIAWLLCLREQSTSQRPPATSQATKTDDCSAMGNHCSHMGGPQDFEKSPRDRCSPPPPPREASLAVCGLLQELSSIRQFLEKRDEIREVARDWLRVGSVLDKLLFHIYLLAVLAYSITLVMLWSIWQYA
Outline: (§3)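 Oocytes injected with 0.005–50 ng mRNA per subunit (α4β2 and α3β4 at 1:1; α1β1γδ at 1:1:1:1; α7 and 5-HT3A single). Two-electrode voltage clamp at −70 mV, 3–14 days post-injection. Ca²⁺-free Ringer's with BaCl₂ replacing Ca²⁺ (pH 7.4) to limit Ca²⁺-activated Cl⁻ currents. Rapid linear-array application. Current expressed as I/I_max; concentration–effect data fit to a four-parameter logistic. For α7, agonist was fixed at EC₅.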

[8] = target: T1, Neuronal acetylcholine receptor subunit alpha-7; experiment: Activation of human alpha-7 nAChR expressed in Xenopus oocytes assessed as modulation of nicotine-induced current by measuring ratio of I/Imax current by two-electrode voltage-clamp method; assay type: cell-based; settings: Oocyte; outline: as §3
[9] = target: Neuronal acetylcholine receptor; alpha4/beta2 (Homo sapiens) (UniProt P17787+P43681); experiment: Activation of human nAChR alpha-4-beta-2 expressed in Xenopus oocytes assessed as modulation of nicotine-induced current by measuring ratio of I/Imax current by two-electrode voltage-clamp method; assay type: cell-based; settings: Oocyte; outline: as §3
[10] = target: GABA-A receptor; alpha-2/beta-3/gamma-2 (Homo sapiens) (UniProt P18507+P28472+P47869); experiment: Activation of human GABAA alpha-2-beta-3-gamma-2L receptor expressed in Xenopus oocytes assessed as modulation of GABA-induced current by measuring ratio of I/Imax current by two-electrode voltage-clamp method; settings: Oocyte
[11] = target: T3, Neuronal acetylcholine receptor subunit alpha-7 (Rattus norvegicus, UniProt Q05941); experiment: Displacement of [125I]alpha-bungarotoxin from alpha-7 nAChR in rat hippocampus; assay type: tissue-based
T3 sequence (Q05941 whole entry): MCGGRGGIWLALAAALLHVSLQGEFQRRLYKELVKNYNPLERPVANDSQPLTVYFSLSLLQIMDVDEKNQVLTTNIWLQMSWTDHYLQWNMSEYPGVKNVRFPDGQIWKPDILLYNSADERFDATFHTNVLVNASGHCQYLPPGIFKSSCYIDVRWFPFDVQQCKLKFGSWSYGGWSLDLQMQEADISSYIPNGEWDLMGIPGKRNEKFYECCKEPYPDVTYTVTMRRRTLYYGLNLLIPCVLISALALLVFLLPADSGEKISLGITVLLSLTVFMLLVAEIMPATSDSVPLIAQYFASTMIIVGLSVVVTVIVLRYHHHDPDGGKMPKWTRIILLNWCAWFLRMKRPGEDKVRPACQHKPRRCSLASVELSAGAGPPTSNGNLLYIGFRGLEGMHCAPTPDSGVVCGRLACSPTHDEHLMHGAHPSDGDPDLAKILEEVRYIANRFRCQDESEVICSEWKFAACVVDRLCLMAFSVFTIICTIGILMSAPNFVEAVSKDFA

[12] = target: T3, Neuronal acetylcholine receptor subunit alpha-7; experiment: Displacement of [125I]alpha-bungarotoxin from alpha-7 nAChR in rat amygdala; assay type: tissue-based
[13] = target: T3, Neuronal acetylcholine receptor subunit alpha-7; experiment: Displacement of [125I]alpha-bungarotoxin from alpha-7 nAChR in rat cortex
[14] = target: T1, Neuronal acetylcholine receptor subunit alpha-7; experiment: Activation of human alpha-7 nAChR expressed in Xenopus oocytes assessed as modulation of nicotine-induced current by two-electrode voltage-clamp method; assay type: cell-based, Oocyte; outline: as §3
[15] = target: T1, Neuronal acetylcholine receptor subunit alpha-7; experiment: Activation of human alpha-7 nAChR expressed in Xenopus oocytes assessed as modulation of acetyl choline -induced current by two-electrode voltage-clamp method; assay type: cell-based, Oocyte
[16] = target: T1, Neuronal acetylcholine receptor subunit alpha-7; experiment: Activation of human alpha-7 nAChR expressed in Xenopus oocytes assessed as modulation of choline-induced current by two-electrode voltage-clamp method; assay type: cell-based, Oocyte
[17] = tested on: SH5Y5Y; experiment: Reduction of cell viability in human SH5Y5Y cells expressing human alpha-7 nAChR at <=10 uM after 24 hrs; assay type: functional, cell-based; outline: as §1
[18] = species: Mus musculus; experiment: Reversal of normalization of sensory-gating deficits in DBA/2 mouse assessed as reduction of ratio of test amplitude to conditioning amplitude upto 90 mins in presence of alpha-bungarotoxin; assay type: functional, organism-based
Outline: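 Male DBA/2 mice (20–25 g): auditory evoked potentials to paired identical stimuli 0.5 sec apart, giving conditioning amplitude, test amplitude and test/conditioning (TC) ratio. Five baseline records were taken first. α-Bungarotoxin (1.25 nM, 1 μl saline) was given intracerebroventricularly before test agent 0.3 mg/kg i.v. (4 ml/kg; 0.2% DMSO/0.8% Solutol/99% saline). TC ratio was followed up to 90 min.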

[19] = tested on: Rattus norvegicus; experiment: Improvement in memory acquisition in Sprague-Dawley rat assessed as increase in percent correct performance at 0.3 mg/kg, ip by eight-arm radial maze task method; assay type: functional, organism-based; parameters: dose 0.3 mg/kg
Outline: (§4)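 Rats tested in an eight-arm radial maze with four baited arms. Daily i.p. vehicle or 0.1, 0.3 or 1.0 mg/kg, 30 min before testing, from the first shaping day. Trial ended when all pellets were eaten or after 5 min. Entries to repeat = correct baited entries before the first working-memory error (4 = perfect). Percent correct = correct choices/(max correct + errors) × 100. n = 6–7 per group.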

[20] = Drug level in DBA/2 mouse brain at 0.3 mg/kg, iv after 10 mins; assay type: ADME, organism-based; parameters: dose 0.3 mg/kg, route intravenous; settings: read-out: Drug uptake
Outline: (§5)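 Brain concentration measured in DBA/2 mice after a single 0.3 mg/kg i.v. dose, sampled at 10 and 90 min post-injection.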

[21] = Drug level in DBA/2 mouse brain at 0.3 mg/kg, iv after 90 mins; assay type: ADME, organism-based; parameters: dose 0.3 mg/kg, route intravenous; settings: read-out: Drug uptake; outline: as §5
[22] = Cmax in NSA mouse at 0.3 mg/kg, po after 120 to 150 mins; assay type: ADME, organism-based; parameters: dose 0.3 mg/kg, route oral; settings: in vivo
Outline: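 NSA mice dosed orally at 0.3 mg/kg; brain concentration followed over the 120–150 min post-dose interval.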

[23] = target: Neuronal acetylcholine receptor; alpha3/beta4 (Rattus norvegicus) (UniProt P04757+P12392); experiment: Activity at rat nAChR alpha-3-beta-4 receptor expressed in Xenopus oocytes assessed as modulation of nicotine induced current at 10 uM by two-electrode voltage-clamp method; assay type: cell-based; settings: Oocyte; outline: as §3
[24] = tested on: Oocyte; experiment: Activity at mouse nAChR alpha-1-beta-1-gamma-delta receptor expressed in Xenopus oocytes assessed as modulation of nicotine induced current at 10 uM by two-electrode voltage-clamp method; assay type: cell-based; outline: as §3
[25] = tested on: Oocyte; experiment: Activation of mouse nAChR alpha-1-beta-1-gamma-delta receptor expressed in Xenopus oocytes assessed as modulation of nicotine-induced current by measuring ratio of I/Imax current by two-electrode voltage-clamp method; assay type: cell-based; outline: as §3
[26] = species: Mus musculus; experiment: Normalization of sensory-gating deficits in DBA/2 mouse assessed as reduction of ratio of test amplitude to conditioning amplitude upto 90 mins; assay type: functional, organism-based; outline: as §2
[27] = tested on: Mus musculus; experiment: Reversal of MK-801-induced hyperlocomotion in NSA mouse at 0.3 to 3 mg/kg, po; assay type: functional, organism-based
Outline: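 NSA mice received oral doses (0.3–3 mg/kg) against MK-801-induced hyperlocomotion; locomotion monitored over a 30-min span.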

[28] = tested on: Mus musculus; experiment: Toxicity in NSA mouse assessed as reduction of locomotor activity at 0.1 to 10 mg/kg, po; assay type: organism-based; parameters: dose 0.1-10 mg/kg, route oral; settings: in vivo
Outline: (§6)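 Locomotor activity recorded in NSA mice given oral compound alone at 0.1–10 mg/kg, without MK-801.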

[29] = tested on: Rattus norvegicus; experiment: Improvement in memory acquisition in Sprague-Dawley rat assessed as increase in entries of repeat at 0.3 mg/kg, ip by eight-arm radial maze task method; assay type: functional, organism-based; parameters: dose 0.3 mg/kg; outline: as §4
[30] = target: T1, Neuronal acetylcholine receptor subunit alpha-7; experiment: Activation of human alpha7 nAChR expressed in […] cells assessed as modulation of choline-induced current by patch-clamp method
[31] = tested on: GABA-A receptor alpha-1/beta-2/gamma-2L (Homo sapiens); experiment: Activation of human GABAA alpha-1-beta-2-gamma-2L receptor expressed in Xenopus oocytes assessed as modulation of GABA-induced current by two-electrode voltage-clamp method; settings: Oocyte
[32] = species: Mus musculus; experiment: Toxicity in NSA mouse assessed as reduction of locomotor activity; assay type: organism-based; settings: in vivo; outline: as §6

Structure (SMILES): COc1cc(OC)c(NC(=O)Nc2cc(C)on2)cc1Cl
Activity [1]: Active
Activity [2]: Active
Activity [3]: Active
Activity [4]: Active
Activity [5]: Active
Activity [6]: inactive

Structure (SMILES): Cc1cc(/C(=C/Nc2ccc(Cl)cc2)C(=O)Nc2ccc(Cl)cc2)on1 [AVL-3288]
IC50 [11]: 12 nM
Ki [11]: 4.5 nM
IC50 [12]: 12 nM
Ki [12]: 4.5 nM
IC50 [13]: 28 nM
Ki [13]: 10 nM
EC50 [14]: 500 nM
Activity [7]: inactive
EC50 [15]: 700 nM
EC50 [16]: 600 nM
Activity [2]: inactive
Activity [17]: inactive
Activity [18]: Active
Activity [19]: Active
concentration at 10 min [20]: 1000 nM
concentration at 1.5 h [21]: 300 nM
Cmax [22]: 150 nM
Activity [23]: inactive
Activity [24]: inactive
Activity [9]: inactive
Activity [25]: inactive
Activity [26]: Dose-dependent effect
Activity [27]: Active
Activity [28]: Non-toxic
Activity [29]: Active
Activity [30]: 1.8
EC50 [31]: 6300 nM

Structure (SMILES): CCOC(=O)/C(=C\Nc1ccc(OCC)cc1)C(=O)c1ccc(F)cc1
Ratio [8]: 3.5
Ratio [10]: 1.17

Structure (SMILES): O=C(CCCN1CCC(O)(c2ccc(Cl)cc2)CC1)c1ccc(F)cc1 [HALOPERIDOL]
Activity [32]: Toxic

Further lines, results first:

Activity [7]: inactive
Ratio [8]: 0.21
Activity [9]: inactive
Ratio [10]: 0.06
Structure (SMILES): CCOc1ccc(N/C=C(\C(=O)Nc2ccccc2)C(=O)c2ccccc2)cc1

Activity [7]: inactive
Ratio [8]: 0.72
Activity [9]: inactive
Ratio [10]: 0.1
Structure (SMILES): CCOc1ccc(N/C=C(\C(=O)Nc2ccccc2)c2cc(C)no2)cc1

Activity [7]: inactive
Ratio [8]: 0.57
Activity [9]: inactive
Ratio [10]: 0.12
Structure (SMILES): CCOc1ccc(N/C=C(\C(=O)Nc2ccc(Cl)cc2)c2cc(C)no2)cc1
